{"data": "Results collected from several papers", "target": "Tyrosine-protein kinase ZAP-70 (ZAP70, Homo sapiens, UniProt P43403)", "Sequence (P43403 1-619, as in one of the studies)": "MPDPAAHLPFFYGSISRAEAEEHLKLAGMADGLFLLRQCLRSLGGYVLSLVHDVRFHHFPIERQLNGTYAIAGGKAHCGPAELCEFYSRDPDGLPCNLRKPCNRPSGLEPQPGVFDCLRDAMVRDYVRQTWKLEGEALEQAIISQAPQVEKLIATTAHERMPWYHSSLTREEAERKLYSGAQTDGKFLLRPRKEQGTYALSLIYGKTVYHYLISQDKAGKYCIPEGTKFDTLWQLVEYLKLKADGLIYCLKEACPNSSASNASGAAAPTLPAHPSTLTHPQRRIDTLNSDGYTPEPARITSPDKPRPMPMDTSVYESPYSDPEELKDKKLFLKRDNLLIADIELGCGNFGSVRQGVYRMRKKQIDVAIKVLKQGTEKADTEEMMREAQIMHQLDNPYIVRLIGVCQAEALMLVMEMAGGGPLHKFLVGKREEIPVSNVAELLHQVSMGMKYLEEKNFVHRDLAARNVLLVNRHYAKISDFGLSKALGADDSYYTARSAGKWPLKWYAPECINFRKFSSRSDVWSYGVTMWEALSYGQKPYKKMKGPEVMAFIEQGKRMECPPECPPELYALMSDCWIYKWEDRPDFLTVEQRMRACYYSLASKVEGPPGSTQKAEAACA", "note": "Compare with care: the assays were run in different laboratories."}
{"SMILES": "CC(C)(C)c1ccc(-c2nc(CBr)nn2-c2cccc(O)c2)cc1", "effect on": "cell-free assay", "method": "competition with immobilised ligand", "concentration": "10 µM", "remaining binding [%]": 80}
{"SMILES": "O=C(O)[C@H]1[C@H](Cn2nnc3ccccc3c2=O)CC[C@@H]1C(=O)c1ccc(OCCC2CCOCC2)cc1", "effect on": "cell-free assay", "method": "competition with immobilised ligand", "concentration": "1 µM", "remaining binding [%]": 100}
{"SMILES": "FC(F)(F)Oc1cccc(-c2cnc3ccc(-c4ccncc4)nn23)c1", "effect on": "binding", "method": "competition with immobilised ligand", "concentration": "5 µM", "remaining binding [%]": 69}
{"SMILES": "c1cncc(-c2cccc(Nc3nccc(NC4CCCCC4)n3)c2)c1", "effect on": "binding", "method": "competition with immobilised ligand", "concentration": "10 µM", "remaining binding [%]": 91}
{"SMILES": "O=C(NCCCN1CCOCC1)c1ccc(Nc2nccc(-c3cc4ccccc4s3)n2)cc1", "effect on": "binding", "method": "competition with immobilised ligand", "concentration": "1 µM", "remaining binding [%]": 69}
{"SMILES": "CN(c1nccc(-c2cnn3ncccc23)n1)C1CC1", "effect on": "binding", "concentration": "1 µM", "remaining binding [%]": 100}
{"SMILES": "O=C(NCc1ncc(C(F)(F)F)cc1Cl)c1ccc2c(c1)C1(CCS(=O)(=O)CC1)[C@@H](C1CC1)N2S(=O)(=O)c1ccc(F)cc1", "effect on": "cell-free assay", "method": "competition with immobilised ligand", "concentration": "1 µM", "remaining binding [%]": 72}
{"SMILES": "COc1ccnn2ncc(-c3ccnc(N(C)C)n3)c12", "effect on": "binding", "concentration": "1 µM", "remaining binding [%]": 86}
{"SMILES": "C[C@@H]1CN(c2ccc3ncc(-c4ccc5[nH]nc(C6CC6)c5c4)n3n2)C[C@H](C)O1", "effect on": "binding", "method": "competition with immobilised ligand", "concentration": "50 nM", "remaining binding [%]": 100}
{"SMILES": "c1cnn2ncc(-c3ccnc(N4CCC45COC5)n3)c2c1", "effect on": "binding", "concentration": "1 µM", "remaining binding [%]": 80}
{"SMILES": "Cc1nc(C2CCN(C(=O)c3ccc(OC(F)(F)F)cc3N)CC2)c2ncc(N3CCN(C)CC3)cc2n1", "effect on": "cell-free assay", "method": "competition with immobilised ligand", "concentration": "1 µM", "remaining binding [%]": 100}
{"SMILES": "CNC(=O)[C@@H]1CC[C@@H](n2c(-c3ccc4cnccc4c3)nc3ccc(C(=O)NCc4cccc(C(N)=O)c4)cc32)C1", "effect on": "binding", "method": "competition with immobilised ligand", "concentration": "1 µM", "remaining binding [%]": 100}
{"SMILES": "O=C(NCC1CCOCC1)c1n[nH]cc1NC(=O)c1c(F)cccc1F", "effect on": "binding", "method": "competition with immobilised ligand", "concentration": "1 µM", "remaining binding [%]": 100}
{"SMILES": "O=C(c1ccc(Nc2ncc(Cl)c(-c3ccc(Cl)s3)n2)cc1)N1CCC(N2CCCC2)CC1", "effect on": "binding", "method": "competition with immobilised ligand", "concentration": "1 µM", "remaining binding [%]": 23}
{"SMILES": "CN(C)c1ncnc(-c2ccc3nc(Nc4cc(CN5CCN(C(=O)CC(F)(F)F)CC5)ccn4)[nH]c3c2)c1Cl", "effect on": "cell-free assay", "method": "competition with immobilised ligand", "concentration": "1 µM", "remaining binding [%]": 100}
{"SMILES": "COc1cnc(Nc2cccc(S(N)(=O)=O)c2)nc1N1CCN(c2ccccc2)C(=O)C1", "effect on": "binding", "method": "competition with immobilised ligand", "concentration": "1 µM", "remaining binding [%]": 43}
{"SMILES": "CN(CCCC(F)(F)F)c1nccc(-c2cnn3ncccc23)n1", "effect on": "binding", "concentration": "1 µM", "remaining binding [%]": 100}
{"SMILES": "CSc1cccnc1N1CCN(Cc2nc3ccccc3[nH]2)CC1", "effect on": "cell-free assay", "method": "competition with immobilised ligand", "concentration": "1 µM", "remaining binding [%]": 99}
{"SMILES": "Cc1cnn2ncc(-c3ccnc(N(C)C)n3)c2c1", "effect on": "binding", "concentration": "1 µM", "remaining binding [%]": 100}
{"SMILES": "C=CC(=O)N1CCC(C(=O)NCC(=O)N2CCN(c3nc(-c4cnc(N)nc4C(F)F)nc(N4CCOCC4)n3)CC2)CC1", "effect on": "binding", "method": "competition with immobilised ligand", "concentration": "1 µM", "remaining binding [%]": 100}
{"SMILES": "O=C(NCCCC1CCCCC1)c1ccc(CNC(=O)c2cnn(-c3ccccc3)c2C(F)(F)F)cc1", "effect on": "cell-free assay", "method": "competition with immobilised ligand", "concentration": "0.1 µM", "remaining binding [%]": 100}
{"SMILES": "N[C@@H]1CCN(c2nccc(-c3cnn4ncccc34)n2)C1", "effect on": "binding", "concentration": "1 µM", "remaining binding [%]": 53}
{"SMILES": "Cc1nc(N2CC[C@@H](O)C2)ncc1-c1cc(C(F)(F)F)cc2[nH]ncc12", "effect on": "binding", "method": "competition with immobilised ligand", "concentration": "1 µM", "remaining binding [%]": 65}
{"SMILES": "Cc1cnc(Nc2ccc(C(=O)N3CCC(N4CCCC4)CC3)cc2)nc1-c1cc2ccccc2s1", "effect on": "binding", "method": "competition with immobilised ligand", "concentration": "1 µM", "remaining binding [%]": 46}
{"SMILES": "C[C@@H]1CCN(c2nccc(-c3cnn4ncccc34)n2)C1", "effect on": "binding", "concentration": "1 µM", "remaining binding [%]": 75}
